# Data taken from ChEMBL document CHEMBL4043073, “Boronic Acid Modifications Enhance the Anti-Influenza A Virus Activities of Novel Quindoline Derivatives” (J Med Chem, 2017).
# Active and inactive are the calls of the source. No cut-off for these calls is given here.
# What was measured:
# NCI-H1299 = assay: Cytotoxicity against human H1299 cells at 20 uM after 48 hrs by resazurin based fluorescence method; format: cell-based; details: nci-h1299, 48 h
# In short: (§1)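 Confluent MDCK, A549 or H1299 cells exposed in triplicate to compound for 48 h at 37 °C (A549/H1299 at 20 μM). Resazurin added to 0.2 mg/mL final for 16 h. Fluorescence read at ex 544 / em 595 nm; viability as % of untreated.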
# A549 = assay: Cytotoxicity against human A549 cells at 20 uM after 48 hrs by resazurin based fluorescence method; format: cell-based; details: a549, 48 h; in short: as §1
# [1] = Selectivity index, ratio of CC50 for MDCK cells to IC50 for Influenza A virus (A/Puerto Rico/8/34(H1N1)) infected in MDCK cells assessed as reduction in virus-induced cytopathic effect; format: toxicity, cell-based; details: dog, read-out: Ratio CC50/IC50
# Influenza A virus [2] = assay: Antiviral activity against Influenza A virus (A/Puerto Rico/8/34(H1N1)) infected in MDCK cells assessed as reduction in virus titer at 10 uM preincubated with virus for 1 hr followed by viral infection measured after 24 hrs by crystal violet staining based plaque assay; format: functional, cell-based; details: A/Puerto Rico/8/1934(H1N1)
# In short: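 PR8 (MOI 1.0) preincubated with compound (2.5–10 μM) 1 h at 37 °C, then used to infect MDCK cells. After adsorption, medium with the same compound concentration was added. At 24 h p.i. supernatant virus titer was measured by plaque assay; n = 3.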
# Influenza A virus [3] = assay: Antiviral activity against Influenza A virus (A/Puerto Rico/8/34(H1N1)) infected in MDCK cells assessed as reduction in viral HA titer by measuring reduction in chicken RBC […] after 24 hrs by hemagglutination test; format: functional, cell-based; details: A/Puerto Rico/8/1934(H1N1)
# In short: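 MDCK cells infected at MOI 3.0 (single-cycle) with PR8, Cal09 or swine H3N2 Minnesota, then treated with compound for 24 h. Supernatant HA titers were read by 2-fold serial dilution with an equal volume of 1% chicken RBCs, 60 min at 4 °C. Expressed as percent of untreated-cell HA titer; IC50 derived; n = 4.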
# Influenza A virus [4] = assay: Antiviral activity against Influenza A virus (A/Puerto Rico/8/34(H1N1)) infected in Kunming mouse assessed as viral titer reduction in lungs at 20 mg/kg/day, po qd for 4 days measured on day 4 post last dose by crystal violet staining based plaque assay; format: functional, organism-based; details: A/Puerto Rico/8/1934(H1N1)
# In short: (§2)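 Female 4-week-old Kunming mice infected intranasally with PR8 (4 HAU/mouse). Oral gavage once daily began 2 h post-inoculation; placebo control. Mice euthanised on day 4; lungs homogenised in PBS and titrated by plaque assay on cell monolayers (agarose overlay, 3 days, crystal violet).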
# Influenza A virus [5] = assay: Antiviral activity against Influenza A virus (A/Puerto Rico/8/34(H1N1)) infected in Kunming mouse assessed as survival rate at 20 mg/kg/day, po qd for 7 days measured on day 14 post infection (reference value: 30%); format: functional; details: A/Puerto Rico/8/1934(H1N1)
# Influenza A virus [6] = assay: Antiviral activity against Influenza A virus (A/Puerto Rico/8/34(H1N1)) infected in Kunming mouse assessed as intact columnar epithelium in bronchiole without inflammatory cell infiltration at 20 mg/kg/day, po qd for 4 days by hematoxylin and eosin staining based assay; format: functional, organism-based; details: A/Puerto Rico/8/1934(H1N1)
# [7] = Drug uptake in human A549 cell nucleus at 20 uM after 4 hrs by DAPI staining based confocal microscopic analysis; format: ADME; details: a549, 4 h
# In short: (§3)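 A549 cells incubated with 20 μM compound 4 h at 37 °C, then fixed and DAPI-stained. Compound intrinsic fluorescence located by confocal microscopy.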
# Influenza A virus [8] = assay: Antiviral activity against Influenza A virus (A/swine/Minnesota/02719/2009(H3N2)) infected in MDCK cells assessed as virus yeild reduction preincubated with virus at 37 degC for 1 hr followed by viral infection for 1 hr measured after 3 days by crystal violet staining based plaque assay; format: functional, cell-based
# In short: (§4)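 Plaque reduction: about 50–100 PFU/well of PR8, Cal09 or Minnesota preincubated with compound (0–10 μM) 1 h at 37 °C. Mixture then adsorbed to MDCK monolayers 1 h at 4 °C. Overlay was DMEM with 1.5% agarose, DEAE-dextran and 1 μg/mL TPCK-trypsin for 3 days at 37 °C. Glutaraldehyde fix, crystal violet stain, plaque count; IC50 derived; n = 4.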
# Influenza A virus [9] = assay: Antiviral activity against Influenza A virus (A/Puerto Rico/8/34(H1N1)) infected in A549 cells assessed as reduction in localization of viral NP protein in nucleus at 10 uM preincubated with virus at 37 degC for 1 hr followed by viral adsorption at 4 degC for 1 hr and subsequent infection in A549 cells measured at 2 to 4 hrs post infection by FITC-staining based immunofluorescence microscopic method; format: functional, cell-based; details: A/Puerto Rico/8/1934(H1N1)
# In short: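 PR8 (MOI 1.0) pretreated with 10 μM compound 1 h at 37 °C, adsorbed 1 h at 4 °C, then A549 cells were kept in infecting medium with 10 μM compound. Fixed with 4% paraformaldehyde at 2 or 4 h p.i., permeabilised with Triton X-100 and blocked. Anti-NP plus FITC secondary, confocal imaging; nuclear NP intensity per unit area quantified (n = 30 images).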
# [10] = Cytotoxicity against MDCK cells after 48 hrs by resazurin based fluorescence method; format: cell-based, Canis lupus familiaris; details: dog; in short: as §1
# Influenza A virus [11] = assay: Antiviral activity against Influenza A virus (A/Puerto Rico/8/34(H1N1)) infected in MDCK cells assessed as virus yeild reduction preincubated with virus at 37 degreeC for 1 hr followed by viral infection for 1 hr measured after 3 days by crystal violet staining based plaque assay; format: functional, cell-based; details: A/Puerto Rico/8/1934(H1N1); in short: as §4
# [12] = tested on: Influenza A virus (A/California/04/2009(H1N1)); assay: Antiviral activity against Influenza A virus (A/California/04/2009(H1N1)) infected in MDCK cells assessed as virus yeild reduction preincubated with virus at 37 degC for 1 hr followed by viral infection for 1 hr measured after 3 days by crystal violet staining based plaque assay; format: functional, cell-based; in short: as §4
# [13] = tested on: Influenza A virus (A/Puerto Rico/8/1934(H1N1)); assay: Inhibition of Influenza A virus (A/Puerto Rico/8/34(H1N1)) neuraminidase using MUNANA as substrate preincubated for 30 mins followed by substrate addition measured after 30 mins by fluorescence assay relative to control
# In short: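 Inactivated PR8 virus supernatant mixed with compound (10 μM) in 33 mM MES […], 4 mM CaCl2 for 30 min at 37 °C. MUNANA (20 μM) was added for 30 min at 37 °C and the reaction stopped with glycine/ethanol pH 10.7. Fluorescence read at ex 360 / em 440 nm; zanamivir 10 μM as reference; n = 3.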
# Influenza A virus [14] = assay: Antiviral activity against Influenza A virus (A/Puerto Rico/8/34(H1N1)) infected in Kunming mouse assessed as pulmonary viral titer reduction at 10 mg/kg/day, po qd for 4 days measured on day 4 post last dose by crystal violet staining based plaque assay; format: functional, organism-based; details: A/Puerto Rico/8/1934(H1N1); in short: as §2
# Influenza A virus [15] = assay: Antiviral activity against Influenza A virus (A/Puerto Rico/8/34(H1N1)) infected in Kunming mouse assessed as intact columnar epithelium in bronchiole without inflammatory cell infiltration at 10 mg/kg/day, po qd for 4 days by hematoxylin and eosin staining based assay; format: functional, organism-based; details: A/Puerto Rico/8/1934(H1N1)
# [16] = Drug uptake in human A549 cells at 20 uM after 4 hrs by DAPI staining based confocal microscopic analysis; format: ADME, cell-based; details: a549, 4 h; in short: as §3
# [17] = Drug uptake in human A549 cell cytoplasm at 20 uM after 4 hrs by DAPI staining based confocal microscopic analysis; format: ADME; details: a549, 4 h; in short: as §3
# [18] = Drug uptake in human A549 cell membranes at 20 uM after 4 hrs by DAPI staining based confocal microscopic analysis; format: ADME; details: a549, 4 h; in short: as §3
# [19] = Selectivity index, ratio of CC50 for MDCK cells to IC50 for Influenza A virus (A/Puerto Rico/8/34(H1N1)) infected in MDCK cells by plaque assay; format: toxicity, cell-based; details: dog, read-out: Ratio CC50/IC50
# Influenza A virus [20] = assay: Antiviral activity against Influenza A virus (A/Puerto Rico/8/34(H1N1)) infected in MDCK cells assessed as reduction in virus-induced cytopathic effect after 48 hrs by crystal violet staining based assay; format: functional, cell-based; details: A/Puerto Rico/8/1934(H1N1)
# In short: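 MDCK cells infected with PR8 at MOI 0.1; compounds added in triplicate after inoculum removal. After 48 h cells were fixed with 4% formaldehyde and stained with 0.1% crystal violet. Dye was methanol-solubilised and read at 570 nm; IC50 was the concentration halving CPE.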
smiles,measurement,setting,value
O=C(Nc1ccc(Nc2c3ccccc3nc3c2[nH]c2ccccc23)cc1)c1cccc(B(O)O)c1,Activity,NCI-H1299,Non-Toxic
same,Activity,A549,Non-Toxic
CCOC(=O)C1=C[C@@H](OC(CC)CC)[C@H](NC(C)=O)[C@@H](N)C1 [OSELTAMIVIR],selectivity ratio,[1],36.2
same,Activity,Influenza A virus [2],Active
same,Activity,Influenza A virus [3],Active
same,Activity,Influenza A virus [4],Active
same,survival at 20 mg/kg/day,Influenza A virus [5],80%
same,Activity,Influenza A virus [6],Active
Nc1cccc(Nc2c3ccccc3nc3c2[nH]c2ccccc23)c1,Activity,NCI-H1299,Non-Toxic
same,Activity,A549,Non-Toxic
O=C(Nc1cccc(Nc2c3ccccc3nc3c2[nH]c2ccccc23)c1)c1cccc(B(O)O)c1,Activity,NCI-H1299,Non-Toxic
same,Activity,A549,Non-Toxic
Nc1ccc(Nc2c3ccccc3nc3c2[nH]c2ccccc23)cc1,Activity,NCI-H1299,Non-Toxic
same,Activity,A549,Non-Toxic
O=C(Nc1ccccc1Nc1c2ccccc2nc2c1[nH]c1ccccc12)c1ccc(B(O)O)cc1,Activity,NCI-H1299,Non-Toxic
same,Drug uptake,[7],Not Active
same,Activity,Influenza A virus [8],Active
same,Activity,A549,Non-Toxic
same,Activity,Influenza A virus [9],Active
same,Activity,Influenza A virus [2],Active
same,CC50 at 48 h,[10],78.6 µM
same,Activity,Influenza A virus [3],Active
same,Activity,Influenza A virus [11],Active
same,Activity,[12],Active
same,inhibition,[13],56%
same,Activity,Influenza A virus [14],Active
same,Activity,Influenza A virus [15],Active
same,Drug uptake,[16],Active
same,Drug uptake,[17],Active
same,Drug uptake,[18],Active
O=C(Nc1cccc(Nc2c3ccccc3nc3c2[nH]c2ccccc23)c1)c1ccc(B(O)O)cc1,Activity,NCI-H1299,Non-Toxic
same,Activity,A549,Non-Toxic
Nc1ccccc1Nc1c2ccccc2nc2c1[nH]c1ccccc12,Activity,NCI-H1299,Non-Toxic
same,selectivity ratio,[1],0.8
same,Drug uptake,[7],Active
same,Activity,Influenza A virus [8],Active
same,Activity,A549,Non-Toxic
same,Activity,Influenza A virus [9],Active
same,IC50,Influenza A virus [2],25.5 µM
same,CC50 at 48 h,[10],37.9 µM
same,Activity,Influenza A virus [3],Active
same,Activity,Influenza A virus [11],Active
same,Activity,[12],Active
same,inhibition,[13],inactive
same,Activity,Influenza A virus [14],inactive
same,Activity,Influenza A virus [15],Active
same,Drug uptake,[16],Active
same,selectivity ratio,[19],1.5
same,IC50,Influenza A virus [20],47.4 µM
O=C(Nc1ccc(Nc2c3ccccc3nc3c2[nH]c2ccccc23)cc1)c1ccc(B(O)O)cc1,Activity,NCI-H1299,Non-Toxic
same,Activity,A549,Non-Toxic
CC(=O)N[C@H]1[C@H]([C@H](O)[C@H](O)CO)OC(C(=O)O)=C[C@@H]1NC(=N)N,inhibition,[13],> 85%
